Screens: PubChem BioAssay, several laboratories
PRMT1 inh: inhibitors of human PRMT1; hit rate 1.3% among 370,000; AID 652257; recombinant PRMT1, activity-based probe fluorescence polarization; Q99873; inhibition, % at 2.79 µM;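 active means inhibition above about 21% made by adding two undisclosed values, limit read from the data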
SIAE inh: human SIAE inhibition, primary screen; SIAE FP-Rh probe binding, fluorescence polarization; inhibition, % at 9.66 µM; hit rate 0.69% among 370,000; AID 1053197;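 active means inhibition above a cutoff: mean of compounds within the control limits plus 3 SD of those, cut at about 17% in these data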
ATG4B inh: ATG4B (human) cysteine protease inhibition | ATG4B cleavage of LC3-PLA2, NBD-HPC fluorescence, 1 h | inhibition, % at 8.33 µM | hit rate 0.51% among 340,000 | AID 504462; in the data active means inhibition above about 40%
ABHD4 inh: inhibitors of mouse ABHD4 | Q8VD66 | purified mABHD4, FP-Rh probe fluorescence polarization | inhibition, % at 8.92 µM | hit rate 0.54% among 370,000 | AID 720543;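 active means inhibition exceeding the mean over every tested compound plus 3 SD, cut at about 30% in these data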
Target sequence (Q8VD66 whole entry, looked up): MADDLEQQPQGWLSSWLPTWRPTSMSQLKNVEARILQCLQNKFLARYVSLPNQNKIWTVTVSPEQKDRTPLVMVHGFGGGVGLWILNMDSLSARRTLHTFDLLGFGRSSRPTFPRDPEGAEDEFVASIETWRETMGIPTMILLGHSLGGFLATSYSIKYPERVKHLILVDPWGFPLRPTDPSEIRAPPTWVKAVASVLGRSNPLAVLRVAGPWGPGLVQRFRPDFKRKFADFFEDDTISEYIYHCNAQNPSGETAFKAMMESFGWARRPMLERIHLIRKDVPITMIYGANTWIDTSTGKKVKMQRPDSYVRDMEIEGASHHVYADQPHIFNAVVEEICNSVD
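Assay system: mouse ABHD4 enzyme, wild type / Also added: fluorescent activity-based probe FP-Rh / Doses: single nominal dose of 8.92 µM, 0.89% DMSO final / Timing: 45 min compound pre-incubation plus 60 min probe step, 25 °C / Signal: FP readout, ex 525 nm / em 598 nm / Control set: S159A mutant/DMSO as 100%, compound-well median as 0%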
TCR CD3 inh: blocks the human TCR-CD3 interaction; TAMRA-labeled TCR probe fluorescence, biochemical; inhibition, % at 9.4 µM; hit rate 0.37% among 360,000; in the data active means inhibition above about 19%;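 further: recombinant mutant TCR 2C K166C tagged with TAMRA read by polarization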
HTRA1 inhibitor: inhibitors of human serine peptidase HTRA1. Q92743. recombinant HTRA1, FP-rhodamine activity-based probe, fluorescence polarization. inhibition, % at 5.96 µM. hit rate 0.5% among 340,000. AID 504803; in the data active means inhibition above about 36%
PRMT1 inh conf: confirmation of human PRMT1 inhibitors | hit rate 42% among 3,300 | shares compounds with PRMT1 inh | recombinant His-PRMT1, activity-based probe fluorescence polarization | inhibition, % at 2.79 µM | AID 687036;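 active means mean inhibition across replicates above the hit cutoff derived for the earlier primary screen, cut at about 22% in these data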
Each line names hits and unclear results; the compound was inactive in the other large screens (follow-up assays come after a bar, where shown). Shown are actives, neighbours in structure and some others; about 2.9% of the full set was active somewhere.

O=C(CSC1=NCCS1)Nc1nc2c(s1)CCCC2	PRMT1 inh 26.3 | PRMT1 inh conf 32.1
CC1=CC(=O)c2ccccc2C1=O	none
Nc1c(C(=O)Nc2ccc(Cl)c(Cl)c2)sc2nc(-c3cccnc3)ccc12	PRMT1 inh 26 (no result: ATG4B inh, HTRA1 inhibitor) | PRMT1 inh conf inactive
O=C(NCc1ccc2c(c1)OCO2)c1nc(S(=O)(=O)Cc2ccccc2F)ncc1Cl	PRMT1 inh 29 | PRMT1 inh conf 22
CC(C)NC(=S)NNc1nc2ccccc2s1	PRMT1 inh 60 | PRMT1 inh conf 57
Oc1ccc(N2CCN(Cc3ccc(OCCCN4CCCCC4)cc3)CC2)cc1	PRMT1 inh 27.5 | PRMT1 inh conf inactive
O=C(O)CCN1Cc2ccccc2C1=O	none
CCOc1ccc(N2C(=O)CC(NC3CCN(C(=O)c4ccc(F)cc4)CC3)C2=O)cc1 (configuration not stated)	PRMT1 inh 53.0 | PRMT1 inh conf inactive
C[C@@H]1OCN(C)[C@H]2C[C@H]3c4[nH]c5cccc(-c6cccc(F)c6)c5c4CCN3C(=O)[C@@H]12	none (no result: ATG4B inh, TCR CD3 inh, HTRA1 inhibitor)
Cc1c(Br)c(=O)oc2c(Br)c(O)ccc12	none
CC(=O)Nc1ccc2c(c1)C(=O)N(C)[C@H]1CC[C@H](CC(=O)NCc3ccc(F)cc3)O[C@@H]1CO2	none (no result: ATG4B inh, TCR CD3 inh, HTRA1 inhibitor)
CCOC(=O)C1CCCN(S(=O)(=O)c2cc3c(cc2Cl)NC(=O)CO3)C1 (configuration not stated)	PRMT1 inh 34 | PRMT1 inh conf inactive
C/C(=N\NC(=O)c1ccc(-c2ccccc2)cc1)c1ccco1	none
CC(=O)N1CCN(C2=NC(=O)N(c3ccc(Br)cc3)C(=O)C2)CC1	none (no result: ATG4B inh, TCR CD3 inh, HTRA1 inhibitor)
Cc1nnc(SCC2=C(C(=O)O)N3C(=O)[C@@H](NC(=O)Cn4cnnn4)[C@H]3SC2)s1	none
CCOc1ccc(N2C(=O)CC(NCCc3ccc(S(N)(=O)=O)cc3)C2=O)cc1 (configuration not stated)	PRMT1 inh 53 | PRMT1 inh conf inactive
NC1=NC(=O)CC(C(=O)Nc2cccc3ccccc23)S1 (configuration not stated)	none (no result: PRMT1 inh, SIAE inh, ABHD4 inh, TCR CD3 inh)
O=C(/C=C/c1ccco1)Nc1ccccc1C(=O)Nc1cccc(C(=O)O)c1	PRMT1 inh 25 | PRMT1 inh conf inactive
Cc1cccc(C)c1NC(=O)CSCC(=O)O	none
O=C(/C=C/c1ccco1)Nc1cc(Cl)ccc1C(=O)O	PRMT1 inh 25 | PRMT1 inh conf inactive
CCOC(=O)C1=C[C@@H](C(C)(C)C)N(S(=O)(=O)c2ccc([N+](=O)[O-])cc2)[C@H]1c1ccccc1Cl	none (no result: ATG4B inh, HTRA1 inhibitor)
O=c1cc(N2CCN(c3cccc(C(F)(F)F)c3)CC2)[nH]c(=O)n1-c1ccccc1	none (no result: ATG4B inh, TCR CD3 inh, HTRA1 inhibitor)
CN(C)[C@@H]1CCN(c2cccc3c2S(=O)(=O)N2CC[C@H](C2)O3)C1	none (no result: ATG4B inh, TCR CD3 inh, HTRA1 inhibitor)
CCCOc1ccc(N2C(=O)CC(NCCc3ccc(S(N)(=O)=O)cc3)C2=O)cc1 (configuration not stated)	PRMT1 inh 51 | PRMT1 inh conf inactive
Nc1cccnc1Sc1ccc(Cl)cc1	none
COc1ccccc1NS(=O)(=O)c1cc(NC(=O)c2cccs2)ccc1N1CCCCC1	none
O=C(CN1CCN(c2ccc(O)cc2)CC1)NC(c1ccccc1)c1ccccc1	PRMT1 inh 25 | PRMT1 inh conf inactive
COC(=O)CCC1NC(=O)C(Cc2c[nH]c3ccccc23)NC(=O)C2CC(=O)OC(C)C(NC(=O)C(C)NC(=O)C3CCCN3C(=O)C3CCCN3C(=O)C(C)NC(C)=O)C(=O)NC(CC(C)C)C(=O)NC(CCCCNC(=O)CCC(C(=O)NC(Cc3ccc(O)cc3)C(=O)O)NC1=O)C(=O)NC(Cc1c[nH]c3ccccc13)C(=O)N1CCCC1C(=O)NC(CO)C(=O)N2 (configuration not stated)	none (no result: ATG4B inh, TCR CD3 inh, HTRA1 inhibitor)
CCOC(=O)[C@]12CCCC=C1N(CCCOC)C(=O)[C@@H]2CC(=O)NCc1ccccc1	none (no result: ATG4B inh, TCR CD3 inh, HTRA1 inhibitor)
Cn1c(CS/C(N)=N/N=C/c2ccccc2)c(Br)c(=O)n1-c1ccccc1	PRMT1 inh 42 | PRMT1 inh conf 56
CCOC(=O)Cc1nc(N2CCCN(C(C)=O)CC2)c2c(C)c(C(=O)OCC)sc2n1	none (no result: ATG4B inh, TCR CD3 inh, HTRA1 inhibitor)
O=C1CCCN1CCC1CCN(C2CC(=O)N(c3ccc(F)cc3)C2=O)CC1 (configuration not stated)	PRMT1 inh 48 | PRMT1 inh conf inactive
CCOC(=O)C1CCN(C(=O)C(C)(C)NC(=O)Nc2ccc(C(F)(F)F)cc2Cl)CC1	none (no result: ATG4B inh, TCR CD3 inh, HTRA1 inhibitor)
